RAM network inh: inhibitors of the yeast RAM network; S. cerevisiae dse1pr::URA3 reporter, 5-FOA growth OD615, 2 d; analog-sensitive cbk1-as2 kinase mutant strain; inhibition, % at 50 µM; actives 1.8% (n = 190,000);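 active means inhibition above a set limit, 3 SD over mean compound inhibition, cut at about 8.4% in these data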;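 further: 0% = DMSO-only wells with no growth and 100% = 10 µM 1-NA-PP1 full growth; inhibition rescues growth on 5-FOA so higher OD means more RAM inhibition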
WT yeast gro inh: growth inhibition of WT yeast, mitochondrial fusion screen; mitochondrial fusion phenotypic screen, WT strain; inhibition, % at 10 µM; actives 2.1% (n = 190,000); AID 1362; in the data active means inhibition above about 58%; tested in S. cerevisiae
KCC2 mod: modulates chloride dependent transport by human KCC2. actives 2.2% (n = 190,000). KCC2 cells, thallium flux FluoZin-2 fluorescence. B-score of Tl+ flux slope (higher = more flux/activation; lower = inhibition) at 10 µM. AID 1456. Q9H2X9;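 active means thallium flux slope and its plate-corrected score both differing from the plate sample mean at a set confidence after two filtering rounds, in either direction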;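 further: slope of fluorescence scaled to starting intensity during 10 to 20 s after thallium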
BB579 growth dn: chemicals that inhibit yeast BB579 growth in restrictive medium (lifespan-shortening candidates); inhibition, % at 10 µM; actives 0.51% (n = 140,000); AID 804; S. cerevisiae BB579 growth, OD615, 48 h;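 active means inhibition above a set limit, 3 SD over the mean compound inhibition, cut at about 44% in these data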
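System: Saccharomyces cerevisiae DeaD strain BB579, replicative lifespan model yeast | Buffer or medium: Restrictive glucose-based CSMM-D medium | Times: 4 h preincubation and 48 h exposure at 30 °C | Detection: OD615 turbidity measurement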
Yeast life ext: extends the lifespan of yeast; inhibition of the nicotinamide effect, % at 10 µM; S. cerevisiae growth with nicotinamide, OD615; deaD strain in restrictive glucose medium; actives 0.68% (n = 130,000);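 active means inhibition above a set limit, placed 3 SD over the median of all compounds, cut at about 26% in these data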;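 further: 0% = nicotinamide-treated wells and 100% = cells grown without nicotinamide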
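Test system: DeaD-strain S. cerevisiae / Buffer or medium: restrictive glucose medium / Also added: nicotinamide 1.5 mM / Doses: one concentration, 10 µM, DMSO 0.25% / Schedule: 48 h at 30 °C / Signal: OD615 measurement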
* marks the source's active call; other numbers are inactive results; / = no result given. This is a sample that favours compounds with a hit; in the whole collection about 5.5% have one here.

SMILES	RAM network inh	WT yeast gro inh	KCC2 mod	BB579 growth dn	Yeast life ext
O=C(CN1CCN(Cc2ccccc2Cl)CC1)N/N=C/c1ccccn1	/	/	-2	/	/
CCOC(=O)c1ccc(NC(=S)NCCc2ccc(OC)c(OC)c2)cc1	/	/	-0.84	/	/
Cc1ccc(-c2nnc(SCC(=O)Nc3nc4c(s3)CCCC4)n2C)cc1	1	/	0.65	-14	-6
CCOc1ccccc1CNC(=O)c1ccc(Sc2ccc(Cl)cc2)c(NC(C)=O)c1	4	65*	-0.059	-28	1
CCN(c1ccccc1)S(=O)(=O)c1ccc(NC(=S)NC(=O)c2ccc(Br)o2)cc1	1	4	20*	-21	-14
COC(=O)c1ccc(C2N=C(c3cccs3)CC(c3ccccc3O)N2)cc1 (configuration not stated)	1	62*	1.1	/	/
COc1ccc(/C=C/C(=O)NC(=S)NN2CCCCC2c2cccnc2)cc1OC (configuration not stated)	-1	0	1.7	2	-4
CCc1ccccc1N/C(=N\S(=O)(=O)c1ccccc1)C(F)(F)F	2	14	0.43	-6	30*
CN1CCN(c2nc(-c3ccccc3)nc(-c3ccccc3)c2C#N)CC1	3	73*	0.25	/	/
C=CCn1c(=S)[nH]c2scc(-c3ccc(C)o3)c2c1=O	5	65*	61*	/	/
N#Cc1ccccc1Sc1ccccc1C(=O)Nc1ccc2ccccc2c1	4	10	-0.28	-14	-2
CCN1CCN(C(c2ccccc2)c2nnnn2Cc2ccc3c(c2)OCO3)CC1 (configuration not stated)	1	16	1.8	/	/
CCOc1ccc(NC(=S)N2CCN(CCN3C(=O)c4cccc5cccc(c45)C3=O)CC2)cc1	1	14	-0.13	/	/
Cc1ccccc1Cn1nc(C)c(NC(=O)C2c3ccccc3Oc3ccccc32)c1C	5	4	0.3	-7	-4
Cc1ccc(Nc2nc(N)c([N+](=O)[O-])c(N3CCCC(C)C3)n2)cc1C (configuration not stated)	4	96*	-1.1	20	-7
COc1ccc(/C=C/C(=O)NC(=S)N2CCN(C)CC2)cc1	1	0	0.73	/	/
c1ccc(Cn2c(CNc3nc4ccccc4n3CCN3CCCCC3)nc3ccccc32)cc1	0	64*	-0.18	-14	/
CCn1c(=S)[nH]c2scc(-c3cccs3)c2c1=O	4	25	60*	/	/
c1ccc2c(c1)OCC(c1nnc3sc(-c4ccc5c(c4)OCO5)nn13)O2 (configuration not stated)	1	34	/	-23	-18
CC(C)(C)c1ccc(S(=O)(=O)Nc2ccc(Cc3ccncc3)cc2)cc1	0	59*	-0.68	-15	4
O=C(OCc1csc(Nc2ccccc2)n1)c1ccc(Cl)cc1	7	76*	0.55	-57	-8
CC1=NN(c2ccc(C)cc2C)C(=O)C1C(c1ccccc1)C1C(=O)N(c2ccc(C)cc2C)N=C1C (configuration not stated)	4	73*	-0.46	-28	21
Cc1ccccc1C(=O)O/N=C/c1c(N2CCOCC2)n(C)c2ccccc12	1	16	0.63	79*	-31
O=C(Cc1cc(C(=O)O)c2ccccc2n1)Nc1ccccc1	4	-5	0.19	/	/
Nc1nnc(CC(=O)N/N=C/c2ccccc2OCc2ccccc2F)s1	/	/	-1.1	/	/
SMILES	RAM network inh	WT yeast gro inh	KCC2 mod	BB579 growth dn	Yeast life ext
N=c1c2c(ncn1Cc1ccco1)Oc1ccc3ccccc3c1C2c1ccccc1 (configuration not stated)	-1	66*	0.84	-39	6
C=CCN(CC=C)C(=S)NC(=O)/C=C/c1ccc(C)cc1	-1	-9	15*	-30	0
C[C@]12CC[C@@H]3c4ccc(O)cc4CC[C@H]3[C@@H]1CC[C@@H]2OC(=O)CCC(=O)O	2	-4	-0.8	-61	57*
CN(C)S(=O)(=O)c1ccc(C(=O)Nc2nc(-c3cc4ccccc4o3)cs2)cc1	3	10	-0.34	-57	28*
FC(F)(F)c1ccc(C2Nc3cccc4cccc(c34)N2)cc1	4	14	/	/	/
C=C1CCN([C@@H](C)C(=O)NCCCCCC)S(=O)(=O)c2ccccc21	/	/	-1.2	/	/
CCCCNC(=S)N1CCn2cccc2C1c1ccccc1 (configuration not stated)	3	33	0.9	/	/

Source: PubChem (several laboratories)
